{"data": "Experimental data gathered from unrelated publications", "Trypanothione synthetase": "Trypanothione synthetase (Trypanosoma cruzi, UniProt Q9GT49)", "EAPA": "Endothiapepsin (EAPA, Cryphonectria parasitica, UniProt P11838)", "TACR1": "Substance-P receptor (TACR1, Homo sapiens, UniProt P25103)", "Tmem97": "Sigma intracellular receptor 2 (Tmem97, Rattus norvegicus, UniProt Q5U3Y7)", "HTR2C": "5-hydroxytryptamine receptor 2C (HTR2C, Homo sapiens, UniProt P28335)", "MMP3": "Stromelysin-1 (MMP3, Homo sapiens, UniProt P08254)", "note": "Protocols differ between the studies behind these lines."}
{"Compound": "CS(=O)(=O)O.c1cc2c(cc1C1CCCCC1)c1c3n2CCNC3CCC1 (centres unmarked)", "target": "Trypanothione synthetase", "assay": "enzyme activity, inhibitor, absorbance", "conditions": "25 µM", "inhibition": "28.9%"}
{"Compound": "CCN(CC)CCNC(=O)CN1C(=O)Cc2c([nH]c3ccc(Br)cc23)-c2ccc(Cl)cc21", "target": "Trypanothione synthetase", "assay": "enzyme activity, inhibitor, absorbance", "conditions": "30 µM", "inhibition": "17.1%"}
{"Compound": "CCCCCC(NN)c1nnnn1Cc1ccc2c(c1)OCO2 (centres unmarked)", "target": "EAPA", "assay": "enzyme activity, inhibitor", "conditions": "200 µM", "inhibition": "32.8%"}
{"Compound": "Oc1cccc(Nc2nc(-c3ccc(F)cc3F)cs2)c1", "target": "TACR1", "assay": "cell-free assay", "conditions": "10 µM", "inhibition": "30%"}
{"Compound": "O=C1N=C(N2CCCCN2)S/C1=C\\c1ccc(F)cc1O", "target": "Melatonin receptor type 1A (MTNR1A, Homo sapiens, UniProt P48039)", "assay": "ligand displacement, radioligand", "conditions": "10 µM", "inhibition": "< 10%"}
{"Compound": "CNC(=O)[C@@]12C[C@@H]1[C@@H](n1cnc3c(NC)nc(C#Cc4ccc(Cl)s4)nc31)[C@H](O)[C@@H]2O", "target": "Tmem97", "assay": "ligand displacement, radioligand", "conditions": "10 µM", "inhibition": "60 to 70%"}
{"Compound": "CCOC(=O)CN1C(=O)Cc2c([nH]c3ccc(Br)cc23)-c2ccc(Cl)cc21", "target": "Trypanothione synthetase", "assay": "enzyme activity, inhibitor, absorbance", "conditions": "30 µM", "inhibition": "19.1%"}
{"Compound": "NNC(CCc1ccccc1)c1nnnn1Cc1ccc2c(c1)OCO2 (centres unmarked)", "target": "EAPA", "assay": "enzyme activity, inhibitor", "conditions": "200 µM", "inhibition": "36.3%"}
{"Compound": "CN(C)C1CCN(CC#Cc2nn(C3CCCC3)c3nc(NCc4ccccc4)ncc23)C1 (centres unmarked)", "target": "Serine/threonine-protein kinase PLK1 (PLK1, Homo sapiens, UniProt P53350)", "assay": "enzyme activity, inhibitor, FRET", "conditions": "10 µM", "inhibition": "-5%"}
{"Compound": "CNC(=O)c1cc(Oc2ccc(NC(=O)Nc3ccc(Cl)c(C(F)(F)F)c3)cc2)ccn1", "target": "Serine/threonine-protein kinase SIK1 (SIK1, Homo sapiens, UniProt P57059)", "assay": "enzyme activity, inhibitor", "conditions": "0.3 µM", "inhibition": "4%"}
{"Compound": "CCCNc1nc2ccccc2n1Cc1ccc(Cl)cc1", "target": "Tmem97", "assay": "ligand displacement", "conditions": "10 µM", "inhibition": "54%"}
{"Compound": "C#CCOCCOCCOc1ccc2c3c1C1CCCC1N3CCNC2 (racemic)", "target": "HTR2C", "assay": "ligand displacement, radioligand", "conditions": "10 µM", "inhibition": "100%"}
{"Compound": "NNC(c1nnnn1CC(c1ccccc1)c1ccccc1)C1CCCCC1 (centres unmarked)", "target": "EAPA", "assay": "enzyme activity, inhibitor", "conditions": "200 µM", "inhibition": "71.3%"}
{"Compound": "COc1ccc(CCC(C)N2CCc3cc(OC)c(OC)cc3C2)cc1 (centres unmarked)", "target": "Tmem97", "assay": "ligand displacement, radioligand", "conditions": "0.1 µM", "inhibition": "98%"}
{"Compound": "O=C(c1ccc(Cl)cc1)N(Cc1ccccc1)C1CCCCC1", "target": "TACR1", "assay": "cell-free assay", "conditions": "10 µM", "inhibition": "15.1%"}
{"Compound": "O=C(CN1C(=O)Cc2c([nH]c3ccc(Br)cc23)-c2ccc(Cl)cc21)N1CCNCC1", "target": "Trypanothione synthetase", "assay": "enzyme activity, inhibitor, absorbance", "conditions": "30 µM", "inhibition": "17.1%"}
{"Compound": "O=C(Nc1ccc(S(=O)(=O)N2CCC(Cl)CC2)cc1)c1ccc([N+](=O)[O-])o1", "target": "TACR1", "assay": "ligand displacement, radioligand", "conditions": "10 µM", "inhibition": "3%"}
{"Compound": "COc1cc2c3c(c1OC)-c1cc4c(cc1CC3N(C)CC2c1ccccc1)OCO4 (centres unmarked)", "target": "HTR2C", "assay": "ligand displacement, radioligand", "conditions": "10 µM", "inhibition": "< 50%"}
{"Compound": "O=C(CN1C(=O)Cc2c([nH]c3ccc(Br)cc23)-c2ccc(Cl)cc21)N1CCN(c2ncccn2)CC1", "target": "Trypanothione synthetase", "assay": "enzyme activity, inhibitor, absorbance", "conditions": "30 µM", "inhibition": "40.6%"}
{"Compound": "CCN(CC)c1ccc(C2Nc3ccc(C(=O)c4ccccc4)cc3NC3=C2C(=O)CC(C)(C)C3)cc1 (centres unmarked)", "target": "HTR2C", "assay": "ligand displacement, radioligand", "conditions": "10 µM", "inhibition": "5%"}
{"Compound": "O=C(c1ccc(F)cc1)N(Cc1ccccc1)C1CCCCC1", "target": "B2 bradykinin receptor (BDKRB2, Homo sapiens, UniProt P30411)", "assay": "cell-free assay", "conditions": "10 µM", "inhibition": "-3%"}
{"Compound": "O=C(CN1C(=O)Cc2c([nH]c3ccc(Br)cc23)-c2ccc(Cl)cc21)Nc1ncco1", "target": "Trypanothione synthetase", "assay": "enzyme activity, inhibitor, absorbance", "conditions": "30 µM", "inhibition": "6.9%"}
{"Compound": "CCN(Cc1ccccc1C(F)(F)F)C(=O)C1CCN(S(=O)(=O)c2ccc3[nH]ncc3c2)CC1", "target": "TACR1", "assay": "ligand displacement, radioligand", "conditions": "10 µM", "inhibition": "18%"}
{"Compound": "NNC(CCc1ccccc1)c1nnnn1Cc1ccc2c(c1)OCCO2 (centres unmarked)", "target": "EAPA", "assay": "enzyme activity, inhibitor", "conditions": "200 µM", "inhibition": "42.5%"}
{"Compound": "COc1cc(NC(C)=O)c(Cl)cc1C(=O)Nc1nccs1", "target": "TACR1", "assay": "cell-free assay", "conditions": "10 µM", "inhibition": "-2.9%"}
{"Compound": "CCCCCC(NN)c1nnnn1Cc1ccc2c(c1)OCCO2 (centres unmarked)", "target": "EAPA", "assay": "enzyme activity, inhibitor", "conditions": "200 µM", "inhibition": "48.2%"}
{"Compound": "O=C(O)c1ccccn1", "target": "MMP3", "assay": "enzyme activity, inhibitor", "conditions": "1 mM, pH 6", "inhibition": "> 80%"}
{"Compound": "O=C(CN1C(=O)Cc2c([nH]c3ccc(Br)cc23)-c2ccc(Cl)cc21)NCCN1CCNCC1", "target": "Trypanothione synthetase", "assay": "enzyme activity, inhibitor, absorbance", "conditions": "30 µM", "inhibition": "7.9%"}
{"Compound": "C=CC1=C(C)C2=Cc3c(C=C)c(C)c4[n]3[Sn]([Cl])([Cl])[n]3c(c(C)c(CCC(=O)O)c3=CC3=NC(=C4)C(C)=C3CCC(=O)O)=CC1=N2", "target": "Trypanothione synthetase", "assay": "enzyme activity, inhibitor, absorbance", "conditions": "25 µM", "inhibition": "18.7%"}
{"Compound": "O=C(CN1C(=O)Cc2c([nH]c3ccc(Br)cc23)-c2ccc(Cl)cc21)NCCN1CCOCC1", "target": "Trypanothione synthetase", "assay": "enzyme activity, inhibitor, absorbance", "conditions": "30 µM", "inhibition": "11.3%"}
{"Compound": "Ic1cccc2cnccc12", "target": "NMNAT1 (Homo sapiens, UniProt Q9HAN9)", "assay": "enzyme activity, inhibitor", "conditions": "10 µM", "inhibition": "-3%"}
{"Compound": "N#Cc1cc(Cn2c(N3CCCC3)nc3ccccc32)ccc1F", "target": "Tmem97", "assay": "ligand displacement", "conditions": "10 µM", "inhibition": "88.9%"}
{"Compound": "CN1CC(Oc2cnc(C#N)cc2-c2ccn3nc(NC(=O)C4CC4)cc3c2)C1", "target": "MAPK/MAK/MRK overlapping kinase (MOK, Homo sapiens, UniProt Q9UQ07)", "assay": "enzyme activity, inhibitor", "conditions": "1 µM", "inhibition": "15%"}
{"Compound": "Oc1ccc(-c2nnc(CCCOc3ccc(Cl)cc3Cl)o2)c(F)c1", "target": "1-deoxy-D-xylulose-5-phosphate synthase (dxs, Deinococcus radiodurans, UniProt Q9RUB5)", "assay": "enzyme activity, inhibitor", "conditions": "120 µM", "inhibition": "49.2%"}
{"Compound": "O=C(O)c1ccc(C(=O)O)nc1", "target": "MMP3", "assay": "enzyme activity, inhibitor", "conditions": "1 mM, pH 6", "inhibition": "> 80%"}
{"Compound": "CN(Cc1ccc(NC(=O)C2=Cc3cc(-c4ccc(OCCCCCF)cc4)ccc3CCC2)cc1)C1CCOCC1", "target": "Tmem97", "assay": "ligand displacement, radioligand", "conditions": "10 µM", "inhibition": "7%"}
{"Compound": "NNC(COCc1ccccc1)c1nnnn1CC(=O)NCc1cccs1 (centres unmarked)", "target": "EAPA", "assay": "enzyme activity, inhibitor", "conditions": "200 µM", "inhibition": "51.9%"}
{"Compound": "CN(C)C(=O)CN1C(=O)Cc2c([nH]c3ccc(Br)cc23)-c2ccc(Cl)cc21", "target": "Trypanothione synthetase", "assay": "enzyme activity, inhibitor, absorbance", "conditions": "30 µM", "inhibition": "14.9%"}
